These results are taken from ChEMBL document CHEMBL1123225, “Opioid agonist and antagonist bivalent ligands. The relationship between spacer length and selectivity at multiple opioid receptors” (J Med Chem, 1986).

Starred links: 1 amine or outer side, 2 acyl side, 3 side chain; linkers in the order of their positions; H or OH if unused. Positions of bridges follow the written chain, without caps; N, C: chain ends. Residues, ends and D or L forms follow the SMILES beside them. Chains are numbered I, II in the order given. *: point of attachment. Naltrexamine(6β) = Oc1ccc2c3c1O[C@H]1[C@H](N*)CC[C@@]4(O)[C@@H](C2)N(CC2CC2)CC[C@]314; Suc = O=C(CCC(=O)[*:2])[*:1]

Assay [1] is described as follows: (§1) Relative potency is the IC5O in presence of bivalent ligand divided by IC50 in presence of monovalent ligand relative to EK. In a few lines:
(§2)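 Antagonism in electrically stimulated guinea pig ileum. Antagonist at 10 nM was incubated 30 min, then morphine (μ) or ethylketazocine (κ) concentration–response was run. IC50 ratio = agonist IC50 with antagonist / control IC50 in the same preparation without antagonist. Relative potency = bivalent IC50 ratio / monovalent IC50 ratio. Selectivity = EK IC50 ratio / morphine IC50 ratio.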

In assay [2] the target is Mu-type opioid receptor (Cavia porcellus) (UniProt P97266). Briefly: Affinity comparison to [3H]naloxone for Opioid receptor mu 1 in guinea pig brain membrane. Format: cell membranes.
Chain of Mu-type opioid receptor (Cavia porcellus) (P97266 whole entry): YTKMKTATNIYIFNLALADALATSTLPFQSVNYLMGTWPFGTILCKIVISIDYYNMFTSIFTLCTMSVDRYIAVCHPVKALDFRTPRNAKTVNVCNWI
The nature of assay [3]: Relative potency is the IC5O in presence of bivalent ligand divided by IC50 in presence of monovalent ligand relative to morphine. In a few lines: as §2
Assay [4] can be described thus: (§3) Selectivity ratio is expressed as EK IC50 ratio divided by morphine IC50 ratio. In a few lines:
as §2

Another assay deals with Mu-type opioid receptor (Cavia porcellus, UniProt P97266). Description: Displacement of [3H]naloxone from Opioid receptor mu 1 in guinea pig brain membrane. Format: cell membranes. A general note: In a radioligand displacement assay an active substance lowers the binding of a labelled ligand.
Chain of Mu-type opioid receptor (P97266 whole entry): as above
Assay [5] can be described thus: Relative potency is the bivalent potency ratio divided by monovalent potency ratio. In a few lines: (§4)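 Electrically stimulated guinea pig ileum longitudinal muscle, with agonist inhibition measured. Ligands were incubated 30 min before testing. Potency ratio = morphine IC50 / compound IC50 on the same tissue. The relative value divides the bivalent potency ratio by the monovalent potency ratio. Each value is the mean of at least three replicate experiments.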

Assay [6] in a line: Potency ratio is the ratio of morphine IC50 to that of compound on same tissue. In a few lines: as §4
Assay [7] deals with Opioid receptors; mu & kappa (Homo sapiens, UniProt P41145+P35372). Description: Activity against opioid receptor in guinea pig ileum longitudinal muscle. Conditions: target entry is the homologue from another species. Format: functional, tissue-based, Cavia porcellus. Put shortly:
as §4

Assay [8] has as its target T1, Opioid receptors; mu/kappa/delta (Homo sapiens) (UniProt P41145+P41143+P35372). The description is as §3. Format: protein assay. Conditions: Cavia porcellus. In a few lines: as §2
The target of assay [9] is T1, Opioid receptors; mu/kappa/delta (Homo sapiens). Briefly: Relative potency is the IC50 in presence of bivalent ligand divided by IC50 in presence of monovalent ligand relative to morphine. The note with it: Cavia porcellus. Put shortly:
as §2

Assay [10] has the same target. Description: IC50 of the morphine in the presence of the antagonist (10 nM) divided by the control IC50 (same preparation without antagonist) in guinea pig ileum. Format: functional, tissue-based. Conditions: Cavia porcellus, target entry is the homologue from another species. In a few lines:
as §2

Assay [11] shares this target. Briefly: IC50 of ethylketazocine (EK) in the presence of the antagonist (10 nM) divided by the control IC50 (same preparation without antagonist) in guinea pig ileum. Format: functional, tissue-based. The note with it: Cavia porcellus, target entry is the homologue from another species. In a few lines:
as §2

The target is the same in assay [12]. The description is as §1. Format: protein assay. The note with it: Cavia porcellus. Put shortly:
as §2

T1 sequence (P35372 whole entry, looked up): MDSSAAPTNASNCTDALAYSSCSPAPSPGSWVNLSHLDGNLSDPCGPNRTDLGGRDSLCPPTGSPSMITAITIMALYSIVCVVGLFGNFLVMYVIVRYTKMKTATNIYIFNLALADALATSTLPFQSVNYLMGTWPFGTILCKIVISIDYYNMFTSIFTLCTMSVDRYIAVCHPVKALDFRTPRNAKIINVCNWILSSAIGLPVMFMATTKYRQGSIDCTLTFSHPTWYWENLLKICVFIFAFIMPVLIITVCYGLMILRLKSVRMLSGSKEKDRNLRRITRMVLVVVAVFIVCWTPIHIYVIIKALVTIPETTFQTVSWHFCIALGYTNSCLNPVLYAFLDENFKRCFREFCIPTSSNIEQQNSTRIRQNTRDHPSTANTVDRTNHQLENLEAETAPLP
T1 sequence (P41143 whole entry, looked up): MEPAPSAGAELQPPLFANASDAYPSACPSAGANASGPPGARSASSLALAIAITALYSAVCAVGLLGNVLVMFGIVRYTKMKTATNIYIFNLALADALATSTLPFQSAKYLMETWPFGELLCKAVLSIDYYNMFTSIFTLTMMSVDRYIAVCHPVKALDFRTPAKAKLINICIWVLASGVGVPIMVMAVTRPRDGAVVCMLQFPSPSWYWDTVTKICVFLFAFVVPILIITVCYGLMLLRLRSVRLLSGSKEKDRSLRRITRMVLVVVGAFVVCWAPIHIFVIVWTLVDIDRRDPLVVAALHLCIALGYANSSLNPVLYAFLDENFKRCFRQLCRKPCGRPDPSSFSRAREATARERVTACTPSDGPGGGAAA
T1 sequence (P41145 whole entry, looked up): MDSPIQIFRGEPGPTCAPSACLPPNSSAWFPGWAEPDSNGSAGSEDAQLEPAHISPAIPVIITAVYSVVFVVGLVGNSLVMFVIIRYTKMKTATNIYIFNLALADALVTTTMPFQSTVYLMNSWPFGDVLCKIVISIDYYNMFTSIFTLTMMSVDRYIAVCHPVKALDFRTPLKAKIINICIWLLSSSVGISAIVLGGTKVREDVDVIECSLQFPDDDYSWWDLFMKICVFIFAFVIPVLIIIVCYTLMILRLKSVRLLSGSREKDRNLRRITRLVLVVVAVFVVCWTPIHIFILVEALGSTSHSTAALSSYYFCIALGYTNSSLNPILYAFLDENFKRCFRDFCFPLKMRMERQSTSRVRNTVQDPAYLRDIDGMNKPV

As for `O=C(CCC(=O)N[C@@H]1CC[C@@]2(O)[C@H]3Cc4ccc(O)c5c4[C@@]2(CCN3CC2CC2)[C@H]1O5)N[C@@H]1CC[C@@]2(O)[C@H]3Cc4ccc(O)c5c4[C@@]2(CCN3CC2CC2)[C@H]1O5`, the Ratio in assay [1] turned out to be 25.3; in assay [3] it was 5.1. This compound registered a Relative affinity in [2] of 0.8. Further, the Selectivity ratio in assay [4] amounted to 1.1. The affinity at Mu-type opioid receptor corresponds to a Ki of 1.7 nM.

As for `CC(=O)N[C@@H]1CC[C@@]2(O)[C@H]3Cc4ccc(O)c5c4[C@@]2(CCN3C)[C@H]1O5`, in assay [5], the Ratio was determined as 1. Besides, the Potency ratio in [6] amounted to 2.3. The compound also had a Relative affinity in assay [2] of 1. The Ki (usually a dissociation constant, usually derived from enzyme kinetics or from competition with a known ligand) on Mu-type opioid receptor worked out at 63 nM. For the same compound, the IC50 (as a rule, the concentration at which inhibition is half-maximal) in assay [7] is recorded as 45.9 nM.

For `CN1CC[C@]23c4c5ccc(O)c4O[C@H]2[C@@H](NC(=O)CNC(=O)CNC(=O)CNC(=O)CCC(=O)NCC(=O)NCC(=O)NCC(=O)N[C@H]2CC[C@@]4(O)[C@H]6Cc7ccc(O)c8c7[C@@]4(CCN6C)[C@H]2O8)CC[C@@]3(O)[C@H]1C5`, the Ratio in assay [5] came to 2.9. Also, the Potency ratio in assay [6] was found to be 5.5. The compound also returned a Relative affinity in assay [2] of 5.3. This compound registered a Ki on Mu-type opioid receptor of 34 nM. In [7], this compound returned an IC50 of 25.1 nM.

For the compound `O=C(CCC(=O)NCC(=O)NCC(=O)N[C@@H]1CC[C@@]2(O)[C@H]3Cc4ccc(O)c5c4[C@@]2(CCN3CC2CC2)[C@H]1O5)NCC(=O)NCC(=O)N[C@@H]1CC[C@@]2(O)[C@H]3Cc4ccc(O)c5c4[C@@]2(CCN3CC2CC2)[C@H]1O5`, the figures for the Ratio in assay [1] and in [3] were 10.7 and 33.5, respectively. In [2], this compound displayed a Relative affinity of 0.9. Besides, in assay [4], the Selectivity ratio was found to be 0.2. The compound further yielded a Ki at Mu-type opioid receptor of 1.5 nM.

For the compound `O=C(CCC(=O)NCC(=O)N[C@@H]1CC[C@@]2(O)[C@H]3Cc4ccc(O)c5c4[C@@]2(CCN3CC2CC2)[C@H]1O5)NCC(=O)N[C@@H]1CC[C@@]2(O)[C@H]3Cc4ccc(O)c5c4[C@@]2(CCN3CC2CC2)[C@H]1O5`, the Ratio in assay [1] was determined as 18.6; in assay [3], 10.6. Also, the Relative affinity in assay [2] was 0.6. Moreover, in assay [4], the Selectivity ratio worked out at 0.4. Besides, on Mu-type opioid receptor, the Ki is 2.3 nM.

Consider `CN1CC[C@]23c4c5ccc(O)c4O[C@@H]2[C@H](NC(=O)CNC(=O)CNC(=O)CNC(=O)CCC(=O)NCC(=O)NCC(=O)NCC(=O)N[C@@H]2CC[C@]4(O)[C@H]6Cc7ccc(O)c8c7[C@@]4(CCN6C)[C@@H]2O8)CC[C@]3(O)[C@H]1C5`, for which, in assay [5], the Ratio was determined as 1.7. Further, the Potency ratio in assay [6] came out at 3.9. For the same compound, the Relative affinity in [2] turned out to be 2.9. Moreover, the Ki at Mu-type opioid receptor is 22 nM. In addition, the IC50 in assay [7] was found to be 12.6 nM.

On to `O=C(CCC(=O)NCC(=O)NCC(=O)NCC(=O)NCC(=O)N[C@@H]1CC[C@@]2(O)[C@H]3Cc4ccc(O)c5c4[C@@]2(CCN3CC2CC2)[C@H]1O5)NCC(=O)NCC(=O)NCC(=O)NCC(=O)N[C@@H]1CC[C@@]2(O)[C@H]3Cc4ccc(O)c5c4[C@@]2(CCN3CC2CC2)[C@H]1O5` (I: GGGG-{Naltrexamine(6β)} / II: GGGG-{Naltrexamine(6β)}; linker I:N-II:N via Suc), for which, in assay [8], the Selectivity ratio came out at 0.2. Besides, the Ratio in assay [9] was 7.5; in assay [12], 6. Moreover, the IC50 ratio in assay [10] amounted to 40.7; in assay [11] it was 7.2.

As for `CN1CC[C@]23c4c5ccc(O)c4O[C@@H]2[C@H](NC(=O)CNC(=O)CNC(=O)CCC(=O)NCC(=O)NCC(=O)N[C@@H]2CC[C@]4(O)[C@H]6Cc7ccc(O)c8c7[C@@]4(CCN6C)[C@@H]2O8)CC[C@]3(O)[C@H]1C5`, the Ratio in [5] stood at 3.5. In addition, the Potency ratio in assay [6] was 8. Besides, the Relative affinity in assay [2] came out at 6.3. The inhibitory constant (Ki) at Mu-type opioid receptor was found to be 10 nM. Further, in assay [7], the IC50 is reported as 6.3 nM.

Regarding `CN1CC[C@]23c4c5ccc(O)c4O[C@H]2[C@@H](NC(=O)CNC(=O)CCC(=O)NCC(=O)N[C@H]2CC[C@@]4(O)[C@H]6Cc7ccc(O)c8c7[C@@]4(CCN6C)[C@H]2O8)CC[C@@]3(O)[C@H]1C5`, the Ratio in [5] amounted to 2.1. In [6], the Potency ratio is 4. Further, in assay [2], the Relative affinity is 4.1. For the same compound, the Ki at Mu-type opioid receptor came out at 44 nM. The same compound yielded a 50% inhibitory concentration (IC50) in [7] of 22 nM.

In the case of `CN1CC[C@]23c4c5ccc(O)c4O[C@H]2[C@@H](NC(=O)CNC(=O)CNC(=O)CCC(=O)NCC(=O)NCC(=O)N[C@H]2CC[C@@]4(O)[C@H]6Cc7ccc(O)c8c7[C@@]4(CCN6C)[C@H]2O8)CC[C@@]3(O)[C@H]1C5`, in assay [5], the Ratio came to 18.9. In assay [6], the Potency ratio is 36. This compound also came in with a Relative affinity in [2] of 12.9. The Ki on Mu-type opioid receptor was 14 nM. This compound yielded an IC50 in assay [7] of 3.9 nM.

For the compound `O=C(CCC(=O)NCC(=O)NCC(=O)NCC(=O)N[C@@H]1CC[C@@]2(O)[C@H]3Cc4ccc(O)c5c4[C@@]2(CCN3CC2CC2)[C@H]1O5)NCC(=O)NCC(=O)NCC(=O)N[C@@H]1CC[C@@]2(O)[C@H]3Cc4ccc(O)c5c4[C@@]2(CCN3CC2CC2)[C@H]1O5`, the Ratio in assay [1] came out at 6.8; in [3], 11.4. In addition, the Relative affinity in assay [2] worked out at 0.9. Moreover, in assay [4], the Selectivity ratio turned out to be 0.1. Besides, the affinity on Mu-type opioid receptor corresponds to a Ki of 1.6 nM.

In the case of `CN1CC[C@]23c4c5ccc(O)c4O[C@@H]2[C@H](NC(=O)CCC(=O)N[C@@H]2CC[C@]4(O)[C@H]6Cc7ccc(O)c8c7[C@@]4(CCN6C)[C@@H]2O8)CC[C@]3(O)[C@H]1C5`, the Ratio in assay [5] worked out at 1.9. Further, in assay [6], the Potency ratio came to 4.3. The compound also showed a Relative affinity in assay [2] of 2.7. The same compound had a Ki at Mu-type opioid receptor of 23 nM. The compound further showed a concentration for half-maximal inhibition (IC50) in [7] of 15.7 nM.

For the compound `CN1CC[C@]23c4c5ccc(O)c4O[C@H]2[C@@H](NC(=O)CCC(=O)N[C@H]2CC[C@@]4(O)[C@H]6Cc7ccc(O)c8c7[C@@]4(CCN6C)[C@H]2O8)CC[C@@]3(O)[C@H]1C5`, in assay [5], the Ratio amounted to 2.4. For the same compound, the Potency ratio in assay [6] came out at 4.6. In [2], the Relative affinity amounted to 3.6. Also, on Mu-type opioid receptor, the Ki stood at 50 nM. In assay [7], this compound had an IC50 of 30.2 nM.

Regarding `CN1CC[C@]23c4c5ccc(O)c4O[C@@H]2[C@H](NC(=O)CNC(=O)CCC(=O)NCC(=O)N[C@@H]2CC[C@]4(O)[C@H]6Cc7ccc(O)c8c7[C@@]4(CCN6C)[C@@H]2O8)CC[C@]3(O)[C@H]1C5`, the Ratio in assay [5] came out at 2.5. In [6], the Potency ratio was 5.8. The Relative affinity in assay [2] was determined as 3.5. The compound also registered a Ki at Mu-type opioid receptor of 18 nM. The same compound gave an IC50 in assay [7] of 19.2 nM.
